Values after ≈ are worked out from the molar mass of the structure shown.
Legend:
Fusarium solani [1] = experiment: Antimicrobial activity against Fusarium solani at 0.3 uM after 48 hrs by microtiter assay; assay type: functional
In short: (§1)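 96-well microdilution broth assay with conidia (3 × 10^5 conidia/mL, harvested from 7-day PDA cultures and filtered) against F. oxysporum, F. proliferatum and F. solani at 0.3, 3 and 30 µM. Plates were held at 24 ± 1 °C under a 12 h photoperiod. Growth was read at 620 nm at 24, 48 and 72 h and reported as percent inhibition from mean absorbance with standard error.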

PC-3 = experiment: Cytotoxicity against human PC3 cells; assay type: functional
In short: (§2)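 NCI Developmental Therapeutics Program cell panel. GI50 is the concentration that reduces growth of treated cells to half that of untreated controls. TGI is the concentration that completely halts growth.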

Fusarium proliferatum [2] = experiment: Antimicrobial activity against Fusarium proliferatum at 30 uM after 72 hrs by microtiter assay; assay type: functional; in short: as §1
Fusarium proliferatum [3] = experiment: Antimicrobial activity against Fusarium proliferatum at 3 uM after 72 hrs by microtiter assay; assay type: functional; in short: as §1
Aspergillus fumigatus = experiment: Antimicrobial activity against Aspergillus fumigatus ATCC 90906; assay type: functional, organism-based
[4] = test system: Mycobacterium intracellulare; experiment: Antimicrobial activity against Mycobacterium intracellular ATCC 23068; assay type: functional, organism-based
Fusarium solani [5] = experiment: Antimicrobial activity against Fusarium solani at 30 uM after 72 hrs by microtiter assay; assay type: functional; in short: as §1
Hs-578T = experiment: Cytotoxicity against human HS578T cells; assay type: functional; in short: as §2
Cryptococcus neoformans = experiment: Antimicrobial activity against Cryptococcus neoformans ATCC 90113; assay type: functional, organism-based
KM12 = experiment: Cytotoxicity against human KM12 cells; assay type: functional; in short: as §2
Fusarium oxysporum [6] = experiment: Antimicrobial activity against Fusarium oxysporum at 3 uM after 48 hrs by microtiter assay; assay type: functional; in short: as §1
Fusarium oxysporum [7] = experiment: Antimicrobial activity against Fusarium oxysporum at 30 uM after 72 hrs by microtiter assay; assay type: functional; in short: as §1
A549 = experiment: Cytotoxicity against human A549 cells; assay type: functional; in short: as §2
HT-29 = experiment: Cytotoxicity against human HT29 cells; assay type: functional; in short: as §2
Leishmania donovani = experiment: Antiparasitic activity against Leishmania donovani; assay type: functional, organism-based
Fusarium solani [8] = experiment: Antimicrobial activity against Fusarium solani at 3 uM after 72 hrs by microtiter assay; assay type: functional; in short: as §1
Fusarium solani [9] = experiment: Antimicrobial activity against Fusarium solani at 0.3 uM after 72 hrs by microtiter assay; assay type: functional; in short: as §1
Fusarium oxysporum [10] = experiment: Antimicrobial activity against Fusarium oxysporum at 3 uM after 72 hrs by microtiter assay; assay type: functional; in short: as §1
SK-OV-3 = experiment: Cytotoxicity against human SK-OV3 cells; assay type: functional; in short: as §2
[11] = test system: Mycobacterium tuberculosis; experiment: Antibacterial activity against Mycobacterium tuberculosis H37Rv at 16 ug/mL by micro plate alamar blue assay; assay type: functional
In short: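 M. tuberculosis H37Rv ATCC 27294 grown in BACTEC 12B medium; microplate Alamar blue assay (MABA). Primary screen at a single concentration of 16 µg/mL, read as percent inhibition.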

HCC 2998 = experiment: Cytotoxicity against human HCC2998 cells; assay type: functional; in short: as §2
Fusarium oxysporum [12] = experiment: Antimicrobial activity against Fusarium oxysporum at 30 uM after 48 hrs by microtiter assay; assay type: functional; in short: as §1
Fusarium solani [13] = experiment: Antimicrobial activity against Fusarium solani at 30 uM after 48 hrs by microtiter assay; assay type: functional; in short: as §1
Fusarium proliferatum [14] = experiment: Antimicrobial activity against Fusarium proliferatum at 3 uM after 48 hrs by microtiter assay; assay type: functional; in short: as §1
Fusarium proliferatum [15] = experiment: Antimicrobial activity against Fusarium proliferatum at 0.3 uM after 72 hrs by microtiter assay; assay type: functional; in short: as §1
DU-145 = experiment: Cytotoxicity against human DU145 cells; assay type: functional; in short: as §2
T47D = experiment: Cytotoxicity against human T47D cells; assay type: functional; in short: as §2
Fusarium solani [16] = experiment: Antimicrobial activity against Fusarium solani at 3 uM after 48 hrs by microtiter assay; assay type: functional; in short: as §1
SNB-75 = experiment: Cytotoxicity against human SNB75 cells; assay type: functional; in short: as §2
RPMI-8226 = experiment: Cytotoxicity against human RPMI8226 cells; assay type: functional; in short: as §2
Candida albicans = experiment: Antimicrobial activity against Candida albicans ATCC 90028; assay type: functional, organism-based
HCT-15 = experiment: Cytotoxicity against human HCT15 cells; assay type: functional; in short: as §2
COLO 205 = experiment: Cytotoxicity against human COLO205 cells; assay type: functional; in short: as §2
Fusarium oxysporum [17] = experiment: Antimicrobial activity against Fusarium oxysporum at 0.3 uM after 48 hrs by microtiter assay; assay type: functional; in short: as §1
UACC-257 = experiment: Cytotoxicity against human UACC257 cells; assay type: functional; in short: as §2
[18] = test system: Mycobacterium tuberculosis; experiment: Antibacterial activity against Mycobacterium tuberculosis H37Rv by micro plate alamar blue assay; assay type: functional
ACHN = experiment: Cytotoxicity against human ACHN cells; assay type: functional; in short: as §2
Fusarium oxysporum [19] = experiment: Antimicrobial activity against Fusarium oxysporum at 0.3 uM after 72 hrs by microtiter assay; assay type: functional; in short: as §1
NCI-H322M = experiment: Cytotoxicity against human NCI-H322M cells; assay type: functional; in short: as §2
Fusarium proliferatum [20] = experiment: Antimicrobial activity against Fusarium proliferatum at 0.3 uM after 48 hrs by microtiter assay; assay type: functional; in short: as §1
Fusarium proliferatum [21] = experiment: Antimicrobial activity against Fusarium proliferatum at 30 uM after 48 hrs by microtiter assay; assay type: functional; in short: as §1

`C/C=C1\NC(=O)[C@H](Cc2ccccc2)NC(=O)[C@@H](C(C)C)NC(=O)[C@@H]([C@@H](C)CC)NC(=O)[C@H](NC(=O)[C@H](NC(=O)[C@H](CCCNCc2cccs2)NC(=O)[C@H]2CCCN2C(=O)[C@H](NC(=O)[C@@H](NC(=O)[C@@H](NC(=O)[C@H](NC(=O)CCCC(C)C)C(C)C)[C@@H](C)O)C(C)C)C(C)C)[C@@H](C)CC)[C@@H](C)OC(=O)[C@H](C(C)C)NC1=O` was tested, and the inhibition at 0.3 µM (Fusarium solani [1]) was 0%, the GI50 (PC-3) was 228 nM and the TGI (PC-3) was 665 nM. For the same compound, the inhibition at 30 µM (Fusarium proliferatum [2]) was 99%, the inhibition at 3 µM (Fusarium proliferatum [3]) was 0% and the MFC (Aspergillus fumigatus) was 20 µM (≈ 31.5 µg/mL). For the same compound, the MIC (Aspergillus fumigatus) was 10 µM (≈ 15.7 µg/mL), the MBC [4] was > 20 µM and the MIC [4] was > 20 µM. The inhibition at 30 µM (Fusarium solani [5]) was 99.3%, the GI50 (Hs-578T) was 427 nM and the TGI (Hs-578T) was 2130 nM. For the same compound, the MFC (Cryptococcus neoformans) was 10 µM (≈ 15.7 µg/mL), the MIC (Cryptococcus neoformans) was 5 µM (≈ 7.87 µg/mL) and the GI50 (KM12) was 1010 nM. For the same compound, the TGI (KM12) was 2190 nM, the inhibition at 3 µM (Fusarium oxysporum [6]) was 13.7% and the inhibition at 30 µM (Fusarium oxysporum [7]) was 99.2%. For the same compound, the GI50 (A549) was 166 nM, the GI50 (HT-29) was 187 nM and the IC90 (Leishmania donovani) was 34 µg/mL (≈ 21.6 µM). For the same compound, the inhibition at 3 µM (Fusarium solani [8]) was 32.9%, the inhibition at 0.3 µM (Fusarium solani [9]) was 0% and the inhibition at 3 µM (Fusarium oxysporum [10]) was 0%. For the same compound, the GI50 (SK-OV-3) was 223 nM, the TGI (SK-OV-3) was 485 nM and the inhibition at 16 µg/mL [11] was 92%. It also gave a GI50 (HCC 2998) of 255 nM, a TGI (HCC 2998) of 971 nM and an inhibition at 30 µM (Fusarium oxysporum [12]) of 98.8%. The inhibition at 30 µM (Fusarium solani [13]) was 99%, the inhibition at 3 µM (Fusarium proliferatum [14]) was 4.8% and the inhibition at 0.3 µM (Fusarium proliferatum [15]) was 0%. For the same compound, the GI50 (DU-145) was 144 nM, the TGI (DU-145) was 292 nM and the GI50 (T47D) was 191 nM. For the same compound, the TGI (T47D) was 394 nM, the inhibition at 3 µM (Fusarium solani [16]) was 47% and the GI50 (SNB-75) was 1010 nM. It also gave a TGI (SNB-75) of 2190 nM, a GI50 (RPMI-8226) of 1270 nM and a TGI (RPMI-8226) of 2760 nM. The MFC (Candida albicans) was 20 µM (≈ 31.5 µg/mL), the MIC (Candida albicans) was 10 µM (≈ 15.7 µg/mL) and the GI50 (HCT-15) was 416 nM. The TGI (HCT-15) was 1360 nM, the GI50 (COLO 205) was 243 nM and the inhibition at 0.3 µM (Fusarium oxysporum [17]) was 0%. The GI50 (UACC-257) was 1440 nM, the TGI (UACC-257) was 2820 nM and the MIC [18] was 15.5 µg/mL (≈ 9.85 µM). For the same compound, the GI50 (ACHN) was 1320 nM, the TGI (ACHN) was 2370 nM and the inhibition at 0.3 µM (Fusarium oxysporum [19]) was 0%. The GI50 (NCI-H322M) was 167 nM, the TGI (NCI-H322M) was 304 nM and the inhibition at 0.3 µM (Fusarium proliferatum [20]) was 0%. The inhibition at 30 µM (Fusarium proliferatum [21]) was 98.7%.
